Measured values taken from publication PMC4277779 (Journal of the American Chemical Society, 2014).
Non-standard residues stand in square brackets, D forms with d. No end group written: not given here. Orn = NCCC[C@H](N)C(=O)O

Columns and labels:
[1] = Far-UV circular dichroism: effects of pH and temperature; assay type: physicochemical; settings: 4 to 20 to 37 °C, phosphate buffer
Summary of the method: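 Far-UV CD spectra of the test peptides were recorded in phosphate buffer (pH 7.0) and in the NMR buffer (100 mM acetate, pH 3.8). A temperature series at 4, 20 and 37 °C was run in phosphate buffer.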

[2] = 4 °C, cited from earlier work
[3] = ΔδCαH-based β-hairpin population and thermodynamic analysis by NMR; assay type: physicochemical; settings: relative to parent peptide I, 4 °C, pH 3.8; for ΔΔGfold: calculated for each reporter position and averaged
Summary of the method: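 NMR samples were prepared in 100 mM acetate buffer, pH 3.8.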

[4] = aqueous buffer pH 3.8, ref 9a (Syud et al.)

Substance	effect of temperature on far UV CD (in words) [1]	population of the β-hairpin conformation ([2]; aqueous buffer pH 3.8, NMR, ref 9b)	β-hairpin population at reporter position Ile 10 [2, 4]	β-hairpin population at reporter position Orn 8 [2, 4]	β-hairpin population at reporter position Val 3 [2, 4]	β-hairpin population at reporter position Val 5 [2, 4]	effect of residue replacement on β-hairpin population (in words) [3]	ΔΔGfold [3]
RYVEV[dP]G[Orn]KILQ-NH2 [Peptide I]	does not significantly alter	~68%	59%	65%	70%	76%	–	–
Arg-Tyr-Val-Glu-Val-DPro-Gly-Orn-TO+-Ile-Leu-Gln-NH2 [Peptide II]	–	–	–	–	–	–	little effect on β-hairpin population	+0.1 ± 0.2 kcal/mol
Arg-Tyr-Val-TS--Val-DPro-Gly-Orn-Lys-Ile-Leu-Gln-NH2 [Peptide IV]	does not significantly alter	–	–	–	–	–	enhanced β-hairpin population	–0.6 ± 0.3 kcal/mol
Arg-Tyr-Val-Glu-Val-DPro-Gly-Orn-TS+-Ile-Leu-Gln-NH2 [Peptide III]	does not significantly alter	–	–	–	–	–	enhanced β-hairpin population	–0.5 ± 0.4 kcal/mol
